Data published in ChEMBL document CHEMBL1154787, “Enaminonitrile in heterocyclic synthesis: synthesis and antimicrobial evaluation of some new pyrazole, isoxazole and pyrimidine derivatives incorporating a benzothiazole moiety” (2009).
Converted amounts (≈) assume the structure as drawn.

Assays:
Type in all cases: functional
Botrytis fabae = assay: Antifungal activity against Botrytis fabae after 24-48 hrs by microdilution susceptibility test
Outline: (§1)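 MIC by twofold serial dilution in wells, tested only for compounds giving inhibition zones >10 mm; microbial suspensions at 10⁶ CFU/mL inoculated into wells, incubated at 36 °C for 24–48 h, then MIC read.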

Fusarium oxysporum [1] = assay: Antifungal activity against Fusarium oxysporum after 24-48 hrs by microdilution susceptibility test; outline: as §1
Escherichia coli [2] = assay: Antibacterial activity against Escherichia coli after 24-48 hrs by microdilution susceptibility test; outline: as §1
Bacillus thuringiensis [3] = assay: Antibacterial activity against Bacillus thuringiensis after 24-48 hrs by microdilution susceptibility test; outline: as §1
Bacillus thuringiensis [4] = assay: Antibacterial activity against Bacillus thuringiensis assessed as zone of inhibition diameter at 1 mg/mL after 24 hrs […]; conditions: read-out: DIZ
Outline: (§2)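 Agar diffusion: 5 mm sterile filter-paper disks loaded with test compound in DMF (1 mg/mL) placed on agar seeded with the bacterium, in triplicate; DMF alone as control; incubated 37 °C for 24 h; mean inhibition-zone diameter recorded in mm.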

Pseudomonas aeruginosa [5] = assay: Antibacterial activity against Pseudomonas aeruginosa after 24-48 hrs by microdilution susceptibility test; outline: as §1
Bacillus subtilis [6] = assay: Antibacterial activity against Bacillus subtilis assessed as zone of inhibition diameter at 1 mg/mL after 24 hrs […]; conditions: read-out: DIZ; outline: as §2
Fusarium oxysporum [7] = assay: Antifungal activity against Fusarium oxysporum assessed as zone of inhibition diameter at 1 mg/mL after 48 hrs […]; conditions: read-out: DIZ
Outline: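 Agar diffusion: 5 mm sterile filter-paper disks loaded with test compound in DMF (1 mg/mL) placed on agar seeded with the fungus, in triplicate; DMF alone as control; incubated at 37 °C for fungal plates; mean inhibition-zone diameter recorded in mm.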

Bacillus subtilis [8] = assay: Antibacterial activity against Bacillus subtilis after 24-48 hrs by microdilution susceptibility test; outline: as §1
Pseudomonas aeruginosa [9] = assay: Antibacterial activity against Pseudomonas aeruginosa assessed as zone of inhibition diameter at 1 mg/mL after 24 hrs […]; conditions: read-out: DIZ; outline: as §2
Escherichia coli [10] = assay: Antibacterial activity against Escherichia coli assessed as zone of inhibition diameter at 1 mg/mL after 24 hrs […]; conditions: read-out: DIZ; outline: as §2

SMILES	MIC (Botrytis fabae)	MIC (Fusarium oxysporum [1])	MIC (Escherichia coli [2])	MIC (Bacillus thuringiensis [3])	zone of inhibition at 1000 µg/mL (Bacillus thuringiensis [4])	MIC (Pseudomonas aeruginosa [5])	zone of inhibition at 1000 µg/mL (Bacillus subtilis [6])	zone of inhibition at 1000 µg/mL (Fusarium oxysporum [7])	MIC (Bacillus subtilis [8])	zone of inhibition at 1000 µg/mL (Pseudomonas aeruginosa [9])	zone of inhibition at 1000 µg/mL (Escherichia coli [10])
NC1=Nc2ccccc2NC=C1C(=O)Nc1nc2ccccc2s1	12.5 µg/mL (≈ 37.3 µM)	25 µg/mL (≈ 74.5 µM)	25 µg/mL (≈ 74.5 µM)	12.5 µg/mL (≈ 37.3 µM)	31 mm	6.25 µg/mL (≈ 18.6 µM)	37 mm	25 mm	6.25 µg/mL (≈ 18.6 µM)	37 mm	25 mm
Nc1oncc1C(=O)Nc1nc2ccccc2s1	6.25 µg/mL (≈ 24 µM)	25 µg/mL (≈ 96.1 µM)	50 µg/mL (≈ 192 µM)	25 µg/mL (≈ 96.1 µM)	25 mm	50 µg/mL (≈ 192 µM)	19 mm	25 mm	50 µg/mL (≈ 192 µM)	19 mm	19 mm
N#C/C(=C/N)C(=O)Nc1nc2ccccc2s1	6.25 µg/mL (≈ 25.6 µM)	12.5 µg/mL (≈ 51.2 µM)	25 µg/mL (≈ 102 µM)	50 µg/mL (≈ 205 µM)	19 mm	100 µg/mL (≈ 409 µM)	13 mm	31 mm	100 µg/mL (≈ 409 µM)	13 mm	25 mm
N#C/C(=C\NNc1ccccc1)C(=O)Nc1nc2ccccc2s1	6.25 µg/mL (≈ 18.6 µM)	12.5 µg/mL (≈ 37.3 µM)	12.5 µg/mL (≈ 37.3 µM)	50 µg/mL (≈ 149 µM)	19 mm	25 µg/mL (≈ 74.5 µM)	13 mm	31 mm	100 µg/mL (≈ 298 µM)	25 mm	31 mm
Nc1[nH]ncc1C(=O)Nc1nc2ccccc2s1	3.12 µg/mL (≈ 12.1 µM)	6.25 µg/mL (≈ 24.1 µM)	12.5 µg/mL (≈ 48.2 µM)	50 µg/mL (≈ 193 µM)	19 mm	12.5 µg/mL (≈ 48.2 µM)	31 mm	37 mm	12.5 µg/mL (≈ 48.2 µM)	31 mm	31 mm
CN(C)/C=C(\C#N)C(=O)Nc1nc2ccccc2s1	25 µg/mL (≈ 91.8 µM)	25 µg/mL (≈ 91.8 µM)	100 µg/mL (≈ 367 µM)	25 µg/mL (≈ 91.8 µM)	25 mm	50 µg/mL (≈ 184 µM)	13 mm	25 mm	100 µg/mL (≈ 367 µM)	19 mm	13 mm
Nc1ncc(C(=O)Nc2nc3ccccc3s2)c(N)n1	3.12 µg/mL (≈ 10.9 µM)	6.25 µg/mL (≈ 21.8 µM)	25 µg/mL (≈ 87.3 µM)	25 µg/mL (≈ 87.3 µM)	25 mm	50 µg/mL (≈ 175 µM)	31 mm	37 mm	12.5 µg/mL (≈ 43.7 µM)	19 mm	25 mm
N#Cc1cncn(-c2nc3ccccc3s2)c1=O	12.5 µg/mL (≈ 49.2 µM)	50 µg/mL (≈ 197 µM)	50 µg/mL (≈ 197 µM)	50 µg/mL (≈ 197 µM)	19 mm	50 µg/mL (≈ 197 µM)	31 mm	19 mm	12.5 µg/mL (≈ 49.2 µM)	19 mm	19 mm
N=c1c(C(=O)Nc2nc3ccccc3s2)cnc2sccn12	12.5 µg/mL (≈ 38.2 µM)	25 µg/mL (≈ 76.4 µM)	25 µg/mL (≈ 76.4 µM)	25 µg/mL (≈ 76.4 µM)	25 mm	6.25 µg/mL (≈ 19.1 µM)	31 mm	25 mm	12.5 µg/mL (≈ 38.2 µM)	37 mm	25 mm
N#C/C(=C\NN)C(=O)Nc1nc2ccccc2s1	6.25 µg/mL (≈ 24.1 µM)	50 µg/mL (≈ 193 µM)	25 µg/mL (≈ 96.4 µM)	50 µg/mL (≈ 193 µM)	19 mm	25 µg/mL (≈ 96.4 µM)	13 mm	19 mm	100 µg/mL (≈ 386 µM)	25 mm	25 mm
Nc1c(C(=O)Nc2nc3ccccc3s2)cnc2nnnn12	3.12 µg/mL (≈ 10 µM)	6.25 µg/mL (≈ 20 µM)	50 µg/mL (≈ 160 µM)	12.5 µg/mL (≈ 40 µM)	31 mm	50 µg/mL (≈ 160 µM)	43 mm	37 mm	3.12 µg/mL (≈ 10 µM)	19 mm	19 mm
Nc1c(C(=O)Nc2nc3ccccc3s2)cnn1-c1ccccc1	12.5 µg/mL (≈ 37.3 µM)	50 µg/mL (≈ 149 µM)	50 µg/mL (≈ 149 µM)	50 µg/mL (≈ 149 µM)	19 mm	50 µg/mL (≈ 149 µM)	31 mm	19 mm	12.5 µg/mL (≈ 37.3 µM)	19 mm	19 mm
N=c1c(C(=O)Nc2nc3ccccc3s2)cnc2ccccn12	6.25 µg/mL (≈ 19.4 µM)	25 µg/mL (≈ 77.8 µM)	12.5 µg/mL (≈ 38.9 µM)	12.5 µg/mL (≈ 38.9 µM)	31 mm	50 µg/mL (≈ 156 µM)	37 mm	25 mm	6.25 µg/mL (≈ 19.4 µM)	19 mm	31 mm
O=C(N[C@H](CO)[C@H](O)c1ccc([N+](=O)[O-])cc1)C(Cl)Cl [CHLORAMPHENICOL]			6.25 µg/mL (≈ 19.3 µM)	6.25 µg/mL (≈ 19.3 µM)	37 mm	6.25 µg/mL (≈ 19.3 µM)	37 mm		6.25 µg/mL (≈ 19.3 µM)	37 mm	37 mm
OC(Cn1cncn1)(Cn1cncn1)c1ccc(F)cc1F [FLUCONAZOLE]	3.12 µg/mL (≈ 10.2 µM)	3.12 µg/mL (≈ 10.2 µM)						43 mm			
CN[C@@H]1[C@H](O[C@H]2[C@H](O[C@H]3[C@H](O)[C@@H](O)[C@H](N=C(N)N)[C@@H](O)[C@@H]3N=C(N)N)O[C@@H](C)[C@]2(O)C=O)O[C@@H](CO)[C@H](O)[C@H]1O [STREPTOMYCIN]			6.25 µg/mL (≈ 10.7 µM)	6.25 µg/mL (≈ 10.7 µM)	37 mm	6.25 µg/mL (≈ 10.7 µM)	43 mm		3.12 µg/mL (≈ 5.37 µM)	37 mm	37 mm
